# According to ChEMBL document CHEMBL3875153, “Design and synthesis of isatin/triazole conjugates that induce apoptosis and inhibit migration of MGC-803 cells” (Eur J Med Chem, 2016):
# The source made the active and inactive calls. The calls are words filed in the database; no cut-off is given here.
# Assays:
# [1] = Cytotoxicity against human SW780 cells assessed as growth inhibition after 72 hrs by CCK8 assay; assay type: functional, cell-based; conditions: Homo sapiens, SW780, 72 h; read-out: IC50
# How it was run: (§1)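 Exponentially growing cells were trypsinized and seeded at 2 × 10^4 cells/mL (100 µL/well). After 24 h, medium was replaced with compound at 0.5–256 µM (twofold steps). Plates were incubated 72 h at 37 °C, 5% CO2, then with CCK-8 for 4 h. A450 was read. Three independent runs; IC50 given as mean and SD.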
# [2] = Cytotoxicity against human HL-7702 cells assessed as growth inhibition after 72 hrs by CCK8 assay; assay type: toxicity, cell-based, L02; conditions: human, HL-7702 cells; how it was run: as §1
# [3] = Cytotoxicity against human MGC803 cells assessed as growth inhibition after 72 hrs by CCK8 assay; assay type: functional, cell-based, MGC-803; conditions: Homo sapiens, MGC-803, 72 h; read-out: IC50; how it was run: as §1
# [4] = Cytotoxicity against human MCF7 cells assessed as growth inhibition after 72 hrs by CCK8 assay; assay type: functional, cell-based; conditions: Homo sapiens, MCF7, 72 h; read-out: IC50; how it was run: as §1
# [5] = Cytotoxicity against human TE1 cells assessed as growth inhibition after 72 hrs by CCK8 assay; assay type: functional, cell-based, TE-1; conditions: Homo sapiens, TE-1, 72 h; read-out: IC50; how it was run: as §1
# [6] = Cytotoxicity against human GES-1 cells assessed as growth inhibition after 72 hrs by CCK8 assay; assay type: toxicity, cell-based, GES1; conditions: human, GES-1 cells; how it was run: as §1
# MGC-803 [7] = test: Induction of ROS generation in human MGC803 cells at 20 uM after 24 hrs by DCFH-DA staining based flow cytometry (reference value: 2.84%); assay type: functional
# How it was run: (§2)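 MGC-803 cells exposed to 0, 5, 10, 20 µM for 24 h, collected, then loaded with DCFH-DA (10 µM) for 30 min at 37 °C. Washed three times in serum-free medium; DCF green fluorescence quantified by flow cytometry as percent fluorescent cells.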
# MGC-803 [8] = test: Induction of apoptosis in human MGC803 cells assessed as early apoptotic cells at 10 uM after 24 hrs by Annexin-V FITC/propidium iodide staining based flow cytometry (reference value: 0.9 +/- 0.3%); assay type: functional
# MGC-803 [9] = test: Induction of apoptosis in human MGC803 cells assessed as inhibition of Bcl2 protein expression at 5 to 20 uM after 24 hrs by Western blot method; assay type: functional, cell-based
# How it was run: (§3)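 Cells given 0, 5, 10, 20 µM for 24 h, lysed 30 min in RIPA buffer (50 mM Tris-HCl pH 7.5, 150 mM NaCl, detergents) with protease inhibitors. Cleared lysate protein measured by BCA, resolved by SDS-PAGE, moved to nitrocellulose. Membranes blocked in 5% milk, probed with primary antibodies overnight at 4 °C, then secondary (1:5000) 2 h. ECL detection.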
# [10] = Cell cycle arrest in human MGC803 cells assessed as accumulation at G2/M phase at 5 uM after 24 hrs by propidium iodide staining based flow cytometry (reference value: 20.66%); assay type: functional; conditions: MGC-803
# [11] = Cell cycle arrest in human MGC803 cells assessed as accumulation at S phase at 5 uM after 24 hrs by propidium iodide staining based flow cytometry (reference value: 21.32%); assay type: functional; conditions: MGC-803
# MGC-803 [12] = test: Induction of apoptosis in human MGC803 cells assessed as increase in caspase-8 cleavage at 5 to 20 uM after 24 hrs by Western blot method; assay type: functional, cell-based; how it was run: as §3
# MGC-803 [13] = test: Induction of ROS generation in human MGC803 cells after 24 hrs by DCFH-DA staining based flow cytometry; assay type: functional, cell-based; how it was run: as §2
# MGC-803 [14] = test: Induction of morphological changes in human MGC803 cells assessed as nuclear fragmentation at 5 to 20 uM after 24 hrs by Hoechst 33258 staining based confocal microscopic analysis; assay type: functional, cell-based
# How it was run: (§4)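 MGC-803 cells grown on glass slides to about 70% confluence, treated 24 h at 0, 5, 10, 20 µM. PBS-washed, stained 20 min in dark with 10 µg/mL Hoechst 33258 containing 0.1% Triton X-100, washed, mounted, imaged by laser scanning confocal microscopy. Cell morphology also viewed by inverted microscope.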
# MGC-803 [15] = test: Induction of apoptosis in human MGC803 cells assessed as increase in PARP cleavage at 5 to 20 uM after 24 hrs by Western blot method; assay type: functional, cell-based; how it was run: as §3
# MGC-803 [16] = test: Induction of morphological changes in human MGC803 cells assessed as cell debris at 5 to 20 uM after 24 hrs by Hoechst 33258 staining based confocal microscopic analysis; assay type: functional; how it was run: as §4
# [17] = Cell cycle arrest in human MGC803 cells assessed as accumulation at G2/M phase at 20 uM after 24 hrs by propidium iodide staining based flow cytometry (reference value: 20.66%); assay type: functional; conditions: MGC-803
# MGC-803 [18] = test: Induction of apoptosis in human MGC803 cells assessed as activation of Bax protein expression at 5 to 20 uM after 24 hrs by Western blot method; assay type: functional, cell-based; how it was run: as §3
# [19] = Cell cycle arrest in human MGC803 cells assessed as accumulation at S phase at 20 uM after 24 hrs by propidium iodide staining based flow cytometry (reference value: 21.32%); assay type: functional; conditions: MGC-803
# MGC-803 [20] = test: Induction of apoptosis in human MGC803 cells assessed as late apoptotic cells at 10 uM after 24 hrs by Annexin-V FITC/propidium iodide staining based flow cytometry (reference value: 0.4 +/- 0.5%); assay type: functional
# MGC-803 [21] = test: Induction of apoptosis in human MGC803 cells after 24 hrs by Annexin-V FITC/propidium iodide staining based flow cytometry; assay type: functional, cell-based
# MGC-803 [22] = test: Induction of apoptosis in human MGC803 cells assessed as increase in caspase-6 protein expression at 5 to 20 uM after 24 hrs by Western blot method; assay type: functional, cell-based; how it was run: as §3
# MGC-803 [23] = test: Induction of apoptosis in human MGC803 cells assessed as inhibition of Mcl1 protein expression at 5 to 20 uM after 24 hrs by Western blot method; assay type: functional, cell-based; how it was run: as §3
# MGC-803 [24] = test: Induction of ROS generation in human MGC803 cells at 10 uM after 24 hrs by DCFH-DA staining based flow cytometry (reference value: 2.84%); assay type: functional; how it was run: as §2
# MGC-803 [25] = test: Induction of morphological changes in human MGC803 cells assessed as cell rounding up at 5 to 20 uM after 24 hrs by Hoechst 33258 staining based confocal microscopic analysis; assay type: functional; how it was run: as §4
# MGC-803 [26] = test: Induction of apoptosis in human MGC803 cells assessed as late apoptotic cells at 20 uM after 24 hrs by Annexin-V FITC/propidium iodide staining based flow cytometry (reference value: 0.4 +/- 0.5%); assay type: functional
# MGC-803 [27] = test: Induction of apoptosis in human MGC803 cells assessed as late apoptotic cells at 5 uM after 24 hrs by Annexin-V FITC/propidium iodide staining based flow cytometry (reference value: 0.4 +/- 0.5%); assay type: functional
# MGC-803 [28] = test: Induction of morphological changes in human MGC803 cells assessed as chromatin condensation at 5 to 20 uM after 24 hrs by Hoechst 33258 staining based confocal microscopic analysis; assay type: functional, cell-based; how it was run: as §4
# [29] = Cell cycle arrest in human MGC803 cells assessed as accumulation at G0/G1 phase at 10 uM after 24 hrs by propidium iodide staining based flow cytometry (reference value: 54.77%); assay type: functional; conditions: MGC-803
# MGC-803 [30] = test: Induction of apoptosis in human MGC803 cells assessed as increase in caspase-9 cleavage at 5 to 20 uM after 24 hrs by Western blot method; assay type: functional, cell-based; how it was run: as §3
# MGC-803 [31] = test: Induction of apoptosis in human MGC803 cells assessed as early apoptotic cells at 20 uM after 24 hrs by Annexin-V FITC/propidium iodide staining based flow cytometry (reference value: 0.9 +/- 0.3%); assay type: functional
# [32] = Cell cycle arrest in human MGC803 cells assessed as accumulation at G2/M phase after 24 hrs by propidium iodide staining based flow cytometry; assay type: functional; conditions: MGC-803
# [33] = Cell cycle arrest in human MGC803 cells assessed as accumulation at G0/G1 phase at 20 uM after 24 hrs by propidium iodide staining based flow cytometry (reference value: 54.77%); assay type: functional; conditions: MGC-803
# [34] = Cell cycle arrest in human MGC803 cells assessed as accumulation at G2/M phase at 10 uM after 24 hrs by propidium iodide staining based flow cytometry (reference value: 20.66%); assay type: functional; conditions: MGC-803
# [35] = Cell cycle arrest in human MGC803 cells assessed as accumulation at G0/G1 phase at 5 uM after 24 hrs by propidium iodide staining based flow cytometry (reference value: 54.77%); assay type: functional; conditions: MGC-803
# MGC-803 [36] = test: Inhibition of LSD1 expression in human MGC803 cells after 24 hrs by Western blot method; assay type: functional, cell-based; how it was run: as §3
# MGC-803 [37] = test: Anti-migratory activity against human MGC803 cells after 24 hrs by Hoechst 33258 staining based transwell assay; assay type: functional, cell-based
# How it was run: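 MGC-803 cells, 10,000 per upper chamber in 100 µL medium with 1% FBS plus compound (0, 2, 4, 8 µM). Lower chamber held medium with 20% FBS as chemoattractant. After 24 h, chambers PBS-washed, cells stained with Hoechst 33258 (10 µg/mL), migrated cells counted by high content screening.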
# MGC-803 [38] = test: Induction of ROS generation in human MGC803 cells at 5 uM after 24 hrs by DCFH-DA staining based flow cytometry (reference value: 2.84%); assay type: functional; how it was run: as §2
# MGC-803 [39] = test: Induction of apoptosis in human MGC803 cells assessed as early apoptotic cells at 5 uM after 24 hrs by Annexin-V FITC/propidium iodide staining based flow cytometry (reference value: 0.9 +/- 0.3%); assay type: functional
# MGC-803 [40] = test: Induction of apoptosis in human MGC803 cells assessed as increase in caspase-7 protein expression at 5 to 20 uM after 24 hrs by Western blot method; assay type: functional, cell-based; how it was run: as §3
# MGC-803 [41] = test: Induction of morphological changes in human MGC803 cells assessed as nuclear condensation at 5 to 20 uM after 24 hrs by Hoechst 33258 staining based confocal microscopic analysis; assay type: functional, cell-based; how it was run: as §4
# MGC-803 [42] = test: Induction of apoptosis in human MGC803 cells assessed as increase in caspase-3 protein expression at 5 to 20 uM after 24 hrs by Western blot method; assay type: functional, cell-based; how it was run: as §3
# [43] = Cell cycle arrest in human MGC803 cells assessed as accumulation at S phase at 10 uM after 24 hrs by propidium iodide staining based flow cytometry (reference value: 21.32%); assay type: functional; conditions: MGC-803
structure (smiles),measurement,setting,value
O=C1C(=O)N(Cc2cn(CC(=O)N3CCCCC3)nn2)c2c(Cl)ccc(Cl)c21,IC50,[1],29.7 µM
same,IC50 at 72 h,[2],39.3 µM
same,IC50,[3],18.7 µM
same,IC50,[4],34.6 µM
same,IC50,[5],40.6 µM
same,IC50 at 72 h,[6],50.7 µM
CC(C)(C)OC(=O)N1CCN(C(=O)Cn2cc(CN3C(=O)C(=O)c4c(Cl)ccc(Cl)c43)nn2)CC1,IC50,[1],> 128 µM
same,IC50 at 72 h,[2],42 µM
same,IC50,[3],22 µM
same,IC50,[4],46.9 µM
same,IC50,[5],39.2 µM
same,IC50 at 72 h,[6],84.2 µM
O=C(Cn1cc(CN2C(=O)C(=O)c3c(Cl)ccc(Cl)c32)nn1)Nc1ccccc1,IC50,[1],27 µM
same,IC50 at 72 h,[2],24.9 µM
same,IC50,[3],17.5 µM
same,IC50,[4],38.5 µM
same,IC50,[5],30.6 µM
same,IC50 at 72 h,[6],24.9 µM
O=C(Cn1cc(CN2C(=O)C(=O)c3c(Cl)ccc(Cl)c32)nn1)OC1CCCCC1,Activity,MGC-803 [7],19.3%
same,Activity,MGC-803 [8],10.3%
same,inhibition,MGC-803 [9],Active
same,Activity,[10],24.1%
same,Activity,[11],21.5%
same,IC50,[1],25.2 µM
same,Activity,MGC-803 [12],Active
same,Activity,MGC-803 [13],Dose-dependent effect
same,Activity,MGC-803 [14],Active
same,IC50 at 72 h,[2],40.3 µM
same,Activity,MGC-803 [15],Active
same,Activity,MGC-803 [16],Active
same,Activity,[17],32.3%
same,Activity,MGC-803 [18],Active
same,Activity,[19],23.5%
same,IC50,[3],9.78 µM
same,Activity,MGC-803 [20],5.7%
same,Activity,MGC-803 [21],Dose-dependent effect
same,Activity,MGC-803 [22],Active
same,IC50,[4],18.9 µM
same,inhibition,MGC-803 [23],Active
same,Activity,MGC-803 [24],10.3%
same,Activity,MGC-803 [25],Active
same,Activity,MGC-803 [26],4.5%
same,Activity,MGC-803 [27],5%
same,Activity,MGC-803 [28],Active
same,Activity,[29],40.3%
same,Activity,MGC-803 [30],Active
same,IC50,[5],14.2 µM
same,IC50 at 72 h,[6],36 µM
same,Activity,MGC-803 [31],18%
same,Activity,[32],Dose-dependent effect
same,Activity,[33],34.8%
same,Activity,[34],28.7%
same,Activity,[35],48.7%
same,inhibition,MGC-803 [36],Dose-dependent effect
same,Activity,MGC-803 [37],Dose-dependent effect
same,Activity,MGC-803 [38],6.04%
same,Activity,MGC-803 [39],7.8%
same,Activity,MGC-803 [40],Active
same,Activity,MGC-803 [41],Active
same,Activity,MGC-803 [42],Active
same,Activity,[43],24%
